From ChEMBL document CHEMBL1629621, “Evaluation of strategies for improving proteolytic resistance of antimicrobial peptides by using variants of EFK17, an internal segment of LL-37” (Antimicrob Agents Chemother, 2009)
In brackets after ≈: the same amount, converted by molar mass. Activity calls are given as the source filed them. The rule behind the calls is not given here. Where a SMILES comes first, the peptide text is derived from it.

Tests used:
[1] = Toxicity in human erythrocytes at 6 to 60 uM by hemolysis assay; format: cell-based; conditions: erythrocyte
Method in brief: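 EDTA-treated human erythrocytes were washed and used as a 5% suspension in PBS, pH 7.4. Cells were rotated end-over-end with peptide for 1 h at 37°C, then centrifuged. Hemoglobin was read at 540 nm relative to 2% Triton X-100, with spontaneous leakage as background. Triplicate.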

Staphylococcus aureus [2] = experiment: Antimicrobial activity against Staphylococcus aureus FDA 486 after 21 hrs by broth microdilution method; format: functional; conditions: FDA 486, 21 h
Method in brief: (§1)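 Microtiter broth dilution at 37°C for 21 h in DEAE-refined LB medium prepared in 10 mM Tris, pH 7.4. Bacteria were grown overnight in 3% trypticase soy broth, rinsed in Tris and used at about 10^6 CFU/ml. Final peptide was 0.6–80 µM in twofold steps. Growth was read visually as pellet and at OD540. MIC is >95% inhibition with no visible pellet. Two separate experiments.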

Staphylococcus aureus [3] = experiment: Antimicrobial activity against Staphylococcus aureus 2844 after 21 hrs by broth microdilution method; format: functional; conditions: Staphylococcus aureus, 2844, 21 h; method in brief: as §1
Staphylococcus aureus [4] = experiment: Antimicrobial activity against Staphylococcus aureus 29213 after 21 hrs by broth microdilution method; format: functional; conditions: Staphylococcus aureus, 29213, 21 h; method in brief: as §1
Pseudomonas aeruginosa [5] = experiment: Antimicrobial activity against Pseudomonas aeruginosa ATCC 27853 after 21 hrs by broth microdilution method; format: functional; conditions: ATCC 27853, 21 h; method in brief: as §1
Pseudomonas aeruginosa [6] = experiment: Antimicrobial activity against Pseudomonas aeruginosa 15159 after 21 hrs by broth microdilution method; format: functional; conditions: Pseudomonas aeruginosa, 15159, 21 h; method in brief: as §1
HaCaT [7] = experiment: Cytotoxicity against human HaCaT assessed as LDH release at 6 to 60 uM; format: cell-based
Method in brief: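 HaCaT keratinocytes were seeded at 3,000 cells/well and grown to confluence in serum-free keratinocyte medium with BPE-rEGF. They were exposed overnight to 6 or 60 µM peptide in that medium. LDH release was measured against a 1% Triton X-100 control, with spontaneous release as background. Triplicate.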

HaCaT [8] = experiment: Cytotoxicity against human HaCaT assessed at 6 to 60 uM by MTT assay; format: cell-based
Method in brief: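 HaCaT keratinocytes were seeded at 3,000 cells/well, grown to confluence in SFM-BPE-rEGF, and given 6 or 60 µM peptide overnight. MTT was then added for 1 h at 37°C and formazan dissolved in DMSO. Absorbance was read at 550 nm relative to untreated cells, with the 1% Triton X-100 signal as background. Triplicate.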

Lipid bilayer [9] = experiment: Binding affinity to DOPC-cholesterol liposome at 10 to 1000 uM after 45 mins by ellipsometry
Method in brief: (§2)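 Ellipsometry on DOPC-cholesterol bilayers deposited from DDM micelles onto silica. Peptide was added cumulatively in 10 mM Tris, pH 7.4, with 5 mM glucose at 37°C; […] adds 150 mM NaCl. Each step was followed 45 min to saturation. Adsorbed amount was calculated from refractive index and thickness, with dn/dc 0.154 cm3/g. Duplicates.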

Lipid bilayer [10] = experiment: Binding affinity to DOPC-cholesterol liposome at 10 to 1000 uM after 45 mins by ellipsometry in presence of NaCl; method in brief: as §2
[11] = Stability of the compound at 136 uM after 4 hrs in presence of human neutrophil elastase; format: ADME
Method in brief: (§3)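 Peptide at 136 µM was incubated with protease (peptide:enzyme 300:1) for 4 h at 37°C in 10 mM Tris, pH 7.4. The reaction was stopped by boiling in Laemmli buffer, then run on Tris-Tricine 16.5% SDS-PAGE and Coomassie stained. Band densitometry gave the undegraded fraction, normalized to peptide incubated without enzyme. Two separate experiments.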

[12] = Stability of the compound at 136 uM after 4 hrs in presence of Pseudomonas aeruginosa elastase; format: ADME; method in brief: as §3
[13] = Stability of the compound at 136 uM after 4 hrs in presence of aureolysin; format: ADME; method in brief: as §3
[14] = Stability of the compound at 136 uM after 4 hrs in presence of […] V8 protease; format: ADME; method in brief: as §3
Lipid bilayer [15] = experiment: Induction of DOPC-cholesterol liposome leakage in cell-free system at 0.1 to 1 uM after 45 mins; format: functional
Method in brief: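 Carboxyfluorescein-loaded (100 mM, self-quenching) DOPC-cholesterol 3:2 unilamellar liposomes, about 110 nm, at 10 µM lipid in Tris buffer at 37°C with stirring. Peptide was added at a single concentration per experiment, between 0.01 and 1 µM. After a 10 min baseline, fluorescence increase was followed for 45 min and the limiting leakage level taken.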

[16] = Toxicity in human erythrocytes at 60 uM by hemolysis assay in presence of serum; format: cell-based; conditions: erythrocyte

Row | MIC (Staphylococcus aureus [2]) [µM] | MIC (Staphylococcus aureus [3]) [µM] | MIC (Staphylococcus aureus [4]) [µM] | MIC (Pseudomonas aeruginosa [5]) [µM] | MIC (Pseudomonas aeruginosa [6]) [µM] | Activity (Lipid bilayer [9]) | Activity (Lipid bilayer [10]) | Stability [11] | Stability [12] | Stability [13] | Stability [14] | Structure (SMILES) | Activity [1] | Activity (HaCaT [7]) | Activity (HaCaT [8]) | Activity (Lipid bilayer [15]) | Activity [16]
1 | 5 (≈ 12 µg/mL) | 5 (≈ 12 µg/mL) | 10 (≈ 24 µg/mL) | 10 (≈ 24 µg/mL) | 20 (≈ 48 µg/mL) | Active | inactive | Stable | Unstable | Stable | Stable | CC(C)C[C@H](NC(=O)[C@H](Cc1c[nH]c2ccccc12)NC(=O)[C@H](CC(=O)O)NC(=O)[C@H](CCCCN)NC(=O)[C@H](Cc1c[nH]c2ccccc12)NC(=O)[C@H](CCCNC(=N)N)NC(=O)[C@H](CCC(N)=O)NC(=O)[C@@H](NC(=O)[C@H](Cc1c[nH]c2ccccc12)NC(=O)[C@H](CCCNC(=N)N)NC(=O)[C@H](CCCCN)NC(=O)[C@H](Cc1c[nH]c2ccccc12)NC(=O)[C@@H](N)CCC(=O)O)C(C)C)C(=O)N[C@@H](CCCNC(=N)N)C(=O)N[C@@H](CC(N)=O)C(=O)N[C@@H](CC(C)C)C(=O)N[C@H](C(=O)O)C(C)C (H-EWKRWVQRWKDWLRNLV-OH) | Toxic | Toxic | Toxic | Active | –
2 | 40 (≈ 87 µg/mL) | 20 (≈ 43.5 µg/mL) | 80 (≈ 174 µg/mL) | 80 (≈ 174 µg/mL) | 80 (≈ 174 µg/mL) | Active | inactive | Unstable | Unstable | Unstable | Stable | CC[C@H](C)[C@H](NC(=O)[C@H](CCCNC(=N)N)NC(=O)[C@H](CCC(N)=O)NC(=O)[C@@H](NC(=O)[C@@H](NC(=O)[C@H](CCCNC(=N)N)NC(=O)[C@H](CCCCN)NC(=O)[C@H](Cc1ccccc1)NC(=O)[C@@H](N)CCC(=O)O)[C@@H](C)CC)C(C)C)C(=O)N[C@@H](CCCCN)C(=O)N[C@@H](CC(=O)O)C(=O)N[C@@H](Cc1ccccc1)C(=O)N[C@@H](CC(C)C)C(=O)N[C@@H](CCCNC(=N)N)C(=O)N[C@@H](CC(N)=O)C(=O)N[C@@H](CC(C)C)C(=O)N[C@H](C(=O)O)C(C)C | – | – | – | Active | Non-toxic
